Screens deposited in PubChem BioAssay by several laboratories.
A selection: hits, their analogues and other compounds. The true share with any hit is near 2%.
PKA-R1A act: activates the PKA-R1A holoenzyme complex | P00514+P68181 | PKA-R1A dissociation, Cy5-IP20 fluorescence polarization; scaled: DMSO 0%, 113 µM cGMP 100% | activation, % at 11.4 µM | 0.083% of 340,000 active | AID 504707;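 active means percent activation above the mean of all tested compounds plus 3 SD, cut at about 19% in these data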;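 further: higher means more PKAc released from R1A so a rise in polarization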
dFosB act: mouse delta FosB homodimer activation. purified delta FosB, TAMRA-CDK5 oligo fluorescence polarization; percent of positive-control signal above neutral wells. activation, % at 25 µM. 0.99% of 340,000 active;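 active means mean activation above about 17%, with every replicate also reaching it, limit read from the data, passing the limit was not always enough; inconclusive means only one of the two conditions met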
PKA-R2B activ: PKA-R2B complex activation. P22694+P31323. PKA-R2B holoenzyme dissociation, Cy5-IP20 fluorescence polarization; R2B truncated from residue 108, S112A mutant; 0% DMSO only, 100% 113 µM cGMP. activation, % at 11.4 µM. 0.079% of 340,000 active;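 active means activation above a cutoff set at the mean over all compounds plus 3 SD, cut at about 18% in these data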;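 further: higher means more holoenzyme dissociation and a rise in polarization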
Target sequence (P31323 whole entry, looked up, other chains not shown, the tested form may be a part): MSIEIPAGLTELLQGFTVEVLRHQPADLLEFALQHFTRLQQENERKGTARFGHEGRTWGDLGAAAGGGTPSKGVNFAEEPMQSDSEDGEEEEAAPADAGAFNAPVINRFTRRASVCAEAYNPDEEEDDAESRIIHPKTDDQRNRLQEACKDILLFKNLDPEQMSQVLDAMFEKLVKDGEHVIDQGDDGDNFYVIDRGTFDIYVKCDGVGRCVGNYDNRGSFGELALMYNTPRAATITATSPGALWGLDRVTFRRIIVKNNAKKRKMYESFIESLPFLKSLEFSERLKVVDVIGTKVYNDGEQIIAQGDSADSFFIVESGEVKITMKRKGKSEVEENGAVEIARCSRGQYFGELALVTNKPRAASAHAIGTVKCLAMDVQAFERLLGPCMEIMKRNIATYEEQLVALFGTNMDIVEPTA
CAL PDZ FP-1: blocks peptide binding to the human CAL PDZ domain. purified CAL PDZ, TMR-peptide fluorescence polarization, 1 h. inhibition, % at 24.9 µM. 0.92% of 300,000 active;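 active means mean inhibition of at least 30% with at least half of replicates also reaching 30%; inconclusive means no clear call, values can overlap the other calls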;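 further: 0% = DMSO neutral control and 100% = excess unlabeled competitor peptide PRC23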
NTR1 ag: activates human neurotensin receptor 1. P30989. NTR1-U2OS beta-arrestin-GFP spot imaging, agonist mode. activation, % at 20 µM. 0.17% of 330,000 active;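 active means activation at or above 40% of the spot to cytoplasm intensity ratio, with at least 20 cells analyzed; inconclusive means wells under 20 cells, flagged as cytotoxic or low count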;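 further: 0% = DMSO without peptide and 100% = 100 nM NTR1 peptide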
CAL PDZ FP-2: human CAL PDZ-peptide interaction inhibition | Q9HD26 | purified CAL PDZ, TMR-peptide fluorescence polarization, 1 h | inhibition, % at 20 µM | 0.02% of 330,000 active | AID 504414;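 active means highest replicate inhibition of at least 40%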;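 further: plate controls were DMSO neutral control wells for no effect and unlabeled competitor peptide control wells for full effect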
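Assay system – tagged CAL PDZ protein CerCALP, purified · Timing – 1 h at RT · Compound – single point, 20 µM · Measured by – fluorescence polarization from S- and P-plane intensities, G-factor corrected · Evaluation – inhibition from polarization loss · Probe or stimulus – TMR reporter peptide T*-PRC34 · Buffer or medium – pH 7.4 phosphate-saline buffer, reducing agent, detergent, IgG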
The depositor's hits bear a star; ? = inconclusive; · = no result shown.

SMILES	PKA-R1A act	dFosB act	PKA-R2B activ	CAL PDZ FP-1	NTR1 ag	CAL PDZ FP-2
O=c1[nH]c(=S)n(Cc2ccc(F)cc2)c(O)c1C=NCc1ccc2c(c1)OCO2	-3	40*	10	-3	5	-1
Cc1c(C)c2ccc(OCC(=O)N3CCC(C(=O)O)(c4ccccc4)CC3)c(C)c2oc1=O	2	2	-6	2	4	0
O=C1CCN(C(=O)CNC(=O)Cc2ccccc2)CC1	-4	-4	1	-3	-1	-1
CCc1nc2ccc(N3CCN(C)CC3)cc2nc1CC	-5	-3	-3	49*	0	-2
O=C(OCC(=O)c1ccc([N+](=O)[O-])cc1)/C(=C/c1ccc(Cl)cc1)NC(=O)c1ccccc1	-3	-2	-3	-3	2	-2
Clc1ccc(C(Cl)(Cl)Cl)c(Cl)c1	5	7	-7	71*	2	0
COc1ccc(CCn2c(O)c(C=Nc3ccc(NC(C)=O)cc3)c(=O)[nH]c2=O)cc1OC	·	23*	·	·	2	-2
CNC(=S)N1CCn2cccc2C1c1cccnc1 (stereo not drawn)	-4	6	-6	78*	0	7
CCn1c(=O)n(CC)c2cc([N+](=O)[O-])c(N3CCNCC3)cc21	3	-8	-2	69*	3	13
FC(F)(F)c1ccc2c(c1)NP(=S)(N1CCOCC1)c1nccn1-2 (stereo not drawn)	-4	-4	-11	-4	-1	-4
CN1CCC2(CC1)CC(NC=O)c1ccccc1O2 (stereo not drawn)	-7	-5	6	-2	0	-1
COc1cccc(CN2CCNCC2)c1OC	-13	9	-13	90*	2	15
CCN(CC)P(=O)(NC(=O)C(Cl)(Cl)Cl)N(CC)CC.[Cl-].[Cl-].[Cl-].[Nd+3]	3	41*	2	-3	2	0
CC(=O)N1CCCSC1=Nc1ccccc1	1	0	4	58*	-1	-1
O=C(Cn1ncc2ccccc21)N1CCC2(CC1)OCCO2	0	-4	-3	0	2	0
CN1CCC(N(C)c2nc(-c3ccc([N+](=O)[O-])cc3)nc3ccccc23)CC1	6	30*	2	3	·	3
Cc1ccc(-n2c(O)c(C=NCCCn3ccnc3)c(=O)[nH]c2=O)cc1	11	1	-3	73*	1	-1
CNS(=O)(=O)c1ccc(N=Cc2c(O)n(-c3ccccc3)c(=O)[nH]c2=O)cc1	-1	-8	-5	3	-1	-1
CCN(CC)C(=O)c1ccc(NC(=O)CCCSc2ccccc2)cc1	-1	-7	5	80*	-1	-1
NC(=O)Nc1ccc(C(=O)OCC(=O)Nc2ccc(Cl)cc2C(=O)c2ccccc2)cc1	-8	-5	-7	-1	8	-2
O=C(Nc1cccc(Cl)c1)OC1CN2CCC1CC2 (stereo not drawn)	-4	0	7	1	1	-2
CN1CCN(c2ccc(N)c(N3CCN(C)CC3)c2)CC1	2	56*	-7	4	-1	-1
FC(F)(F)c1ccccc1CCN1CCNCC1	1	8	3	33*	-1	1
CCOP(=O)(OCC)C(NC(C)=O)C(Cl)(Cl)Cl (stereo not drawn)	-4	3	-2	-1	0	0
O=C(Nc1ccc(Cl)cc1)OC1CN2CCC1CC2 (stereo not drawn)	-13	-2	-1	48*	-1	-1
SMILES	PKA-R1A act	dFosB act	PKA-R2B activ	CAL PDZ FP-1	NTR1 ag	CAL PDZ FP-2
CC[N+](C)(CC)CCCCOc1ccc2c(c1)C(=O)c1cc(OCCCC[N+](C)(CC)CC)ccc1-2	-13	49*	-11	·	0	1
Cc1c2ccncc2c(C)c2c1[nH]c1ccccc12	0	55*	0	0	-5	3
CN(C)C1=NC(N(C)C)=NP(N(C)C)(N(C)C)=N1	-7	-2	-11	35*	-3	-2
CC(NC(=O)Cc1cccc2ccccc12)C(=O)N1CCC(=O)CC1 (stereo not drawn)	-8	4	4	47*	0	0
C[n+]1c(-c2ccccc2)c2cc(N)ccc2c2ccc(N)cc21	-5	-221	5	2	-2	12
c1ccc(-c2[nH]c(-c3ccccc3)[n+](CC3CO3)c2-c2ccccc2)cc1 (stereo not drawn)	-9	0	-9	-2	3	-1
CCn1c(=O)n(CC(=O)N2CCC3(CC2)OCCO3)c(=O)c2ccccc21	-7	-3	-8	52*	1	-1
COCCNC(=O)Cn1cc(C(=O)c2ccccc2F)c2ccccc21	-8	1	0	1	0	·
CC(C)(C)C(=O)O[C@H]1CC[C@@]2(C)C(=CC(=O)C3C2CC[C@]2(C)C(=O)CCC32)C1 (stereo partly drawn)	-2	4	-1	85*	0	0
CC(C)CNP(=S)(c1ccccc1)C(C)(C)C (stereo not drawn)	-13	5	-1	2	1	-1
CCN(CC)C(=O)c1ccc(NC(=S)NC(=O)CCc2ccccc2)cc1	-9	-11	-5	10	0	0
NC(Cc1ccc(O)cc1)C(=O)NN=Cc1ccc(N(CCCl)CCCl)cc1 (stereo not drawn)	-7	32*	-7	-3	·	-1
CN(C)CCN=Cc1c(O)n(Cc2ccc3c(c2)OCO3)c(=S)[nH]c1=O	-13	-5	-5	5	-1	-2
CN(C)C1=C(C#N)C(c2ccccc2)=NP(N(C)C)(N(C)C)=N1	7	0	-13	-3	0	-2
CN1CCN(c2ccc3nccnc3c2)CC1	-4	2	0	-5	2	-1
CN1CCN(c2ccc(N)cc2)CC1	7	?	1	2	-3	0
Cc1c(C)c2ccc(OCC(=O)N3CCC(C(=O)O)(c4ccccc4)CC3)cc2oc1=O	9	-5	-6	41*	3	0
CCc1ccccc1NC(=O)N1C[C@H]2C[C@@H](C1)c1cccc(=O)n1C2	4	0	10	2	0	1
FC(F)(F)c1ccccc1CN1CCN(Cc2ccccc2)CC1	3	-2	4	-4	2	1
Cc1cccc(OCC(=O)N2CCN(Cc3ccc4c(c3)OCO4)CC2)c1	0	-3	-14	-2	1	-2
Nc1ccc2ccc3cccc[n+]3c2c1	-8	32*	4	-3	0	1
Nc1cc(N2CCNCC2)c([N+](=O)[O-])cc1Cl	6	6	-1	-7	1	0
